Consider one compound from ChEMBL document CHEMBL3734704, “Synthesis and Biological Evaluation of Novel Bouchardatine Derivatives as Potential Adipogenesis/Lipogenesis Inhibitors for Antiobesity Treatment” (J Med Chem, 2015).

Calls of active or inactive are those of the source. The rule behind the calls is not given here.

A short description of assay [1]: Decrease in triglyceride level in mouse 3T3L1 cells during all developmental stages at 0.5 uM for 9 days. The format is functional, cell-based. Particulars: 3T3-L1. An outline of the steps: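 During 3T3-L1 differentiation with compound present (0.5 µM, or 5 µM for one compound), cells were collected and counted every day and triglyceride content was measured by TG assay.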

Assay [2] in a line: Decrease in triglyceride level in mouse 3T3L1 preadipocytes compound treated for 6 days measured on day 6 by oil red O staining based microscopic analysis. Format: functional, cell-based. A digest of the protocol:
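3T3-L1 preadipocytes, 2 days post-confluent, treated at 0.01-10.0 µM for 6 days of differentiation, with compound added Day 0 and renewed Day 3. On Day 6, TG measured by TG assay (per protein) and confirmed by Oil Red O staining; n = 3.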

For assay [3], the system named is 3T3-L1. Nature of the assay: Decrease in lipid droplet accumulation in mouse 3T3L1 cells at 1 uM measured during 0 to 3,0 to 6,0 to 9, 3 to 6, 3 to 9 and 6 to 9 days by oil red O staining based microscopic analysis. Format: functional, cell-based. A digest of the protocol: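 3T3-L1 cells given 1 µM compound during day 0-3, 0-6, 0-9, 3-6, 3-9 or 6-9 of differentiation. On Day 9, intracellular lipid measured by TG assay (Triton lysate, GPO-POD kit, per protein) and by Oil Red O staining with microscopy; n = 3.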

Assay [4] can be described thus: Cell cycle arrest in mouse 3T3L1 cells assessed as number of cells at S phase at 0.3 uM after 24 hrs by flow cytometry (reference value: 18.1%). Format: functional, cell-based. The following applies: 3T3-L1.
The nature of assay [5]: Cell cycle arrest in mouse 3T3L1 cells assessed as number of cells at S phase at 1 uM after 24 hrs by flow cytometry (reference value: 18.1%). The format is functional, cell-based. Particulars: 3T3-L1.
Assay [6] can be described thus: Cell cycle arrest in mouse 3T3L1 cells assessed as number of cells at G2/M phase at 0.3 uM after 24 hrs by flow cytometry (reference value: 37.2%). The format is functional, cell-based. Particulars: 3T3-L1.
Assay [7] in a line: Cell cycle arrest in mouse 3T3L1 cells assessed as number of cells at G2/M phase at 1 uM after 24 hrs by flow cytometry (reference value: 37.2%). Particulars: 3T3-L1. Format: functional, cell-based.
A short description of assay [8]: Cell cycle arrest in mouse 3T3L1 cells assessed as number of cells at G2/M phase at 3 uM after 24 hrs by flow cytometry (reference value: 37.2%). Particulars: 3T3-L1. Format: functional, cell-based.
Assay [9] is described as follows: Cell cycle arrest in mouse 3T3L1 cells assessed as number of cells at G0/G1 phase at 1 uM after 24 hrs by flow cytometry (reference value: 37.6%). Format: functional, cell-based. Particulars: 3T3-L1.
Assay [10] relates to 3T3-L1. Put plainly: Induction of apoptosis in mouse 3T3L1 cells assessed as viable cells at 3 uM after 24 hrs by annexin-V-FITC and PI staining based flow cytometry (reference value: 98.95%). The following applies: 3T3-L1, 24 h, read-out: Activity. The format is functional.
For assay [11], the system named is 3T3-L1. Put plainly: Induction of apoptosis in mouse 3T3L1 cells assessed as early apoptotic cells at 3 uM after 24 hrs by annexin-V-FITC and PI staining based flow cytometry (reference value: 0.56%). Format: functional.
For assay [12], the system named is 3T3-L1. Put plainly: Induction of apoptosis in mouse 3T3L1 cells assessed as viable cells at 0.3 uM after 24 hrs by annexin-V-FITC and PI staining based flow cytometry (reference value: 98.95%). The format is functional. The following applies: 3T3-L1, 24 h, read-out: Activity.
The test system of assay [13] is 3T3-L1. Nature of the assay: Induction of apoptosis in mouse 3T3L1 cells assessed as viable cells at 1 uM after 24 hrs by annexin-V-FITC and PI staining based flow cytometry (reference value: 98.95%). The following applies: 3T3-L1, 24 h, read-out: Activity. Format: functional.
Assay [14] can be described thus: Downregulation of SREBP-1c mRNA level in mouse 3T3L1 cells at 0.3 to 3 uM after 24 hrs by RT-PCR analysis. Format: functional, cell-based. The following applies: 3T3-L1. An outline of the steps: (§1)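 3T3-L1 preadipocytes in adipogenic cocktail with compound (0.3-3.0 µM; 3 µM for the 2 h and 24 h time course). Total RNA extracted, cDNA made from 1 µg RNA with oligo primer, then PCR: 95 °C 10 min, 35 cycles of 95 °C 30 s, annealing 45 s, 72 °C 1 min, final 72 °C 10 min. Normalized to actin; n = 3.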

Assay [15] is described as follows: Downregulation of PPAR-gamma level in mouse 3T3L1 cells at 0.3 to 3 uM after 3 days by western blot analysis. The format is functional, cell-based. The following applies: 3T3-L1. An outline of the steps: (§2)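 3T3-L1 preadipocytes incubated in adipogenic cocktail with or without compound (0.3, 1.0, 3.0 µM) for the stated periods. Protein levels measured by Western blot (RIPA lysis, PVDF, BSA block, primary 16 h at 4 °C, HRP secondary), normalized to GAPDH/Tubulin and expressed relative to controls; n = 3.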

Assay [16] is described as follows: Downregulation of FAS level in mouse 3T3L1 cells after 6 days by western blot analysis. Format: functional, cell-based. The following applies: 3T3-L1. A digest of the protocol: as §2
A short description of assay [17]: Upregulation of LKB1 expression in mouse 3T3L1 cells at 3 uM after 10 mins by western blot analysis. Format: functional, cell-based. Particulars: 3T3-L1. A digest of the protocol: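 During 3T3-L1 differentiation with adipogenic cocktail, cells were treated with 3 µM compound for 10 min, 2 h or 24 h. Lysates in RIPA with protease/phosphatase inhibitors were run on SDS-PAGE and Western blotted. Proteins were normalized to GAPDH and expressed relative to the 10 min DMSO group, which was set at 100%; n = 3 independent experiments.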

The nature of assay [18]: Downregulation of C/EBP alpha mRNA level in mouse 3T3L1 cells at 3 uM after 24 hrs by RT-PCR analysis. The format is functional, cell-based. The following applies: 3T3-L1. An outline of the steps: as §1
Assay [19] has as its target T1, Serine/threonine-protein kinase STK11 (Mus musculus) (UniProt Q9WTK7).
T1 sequence (whole entry): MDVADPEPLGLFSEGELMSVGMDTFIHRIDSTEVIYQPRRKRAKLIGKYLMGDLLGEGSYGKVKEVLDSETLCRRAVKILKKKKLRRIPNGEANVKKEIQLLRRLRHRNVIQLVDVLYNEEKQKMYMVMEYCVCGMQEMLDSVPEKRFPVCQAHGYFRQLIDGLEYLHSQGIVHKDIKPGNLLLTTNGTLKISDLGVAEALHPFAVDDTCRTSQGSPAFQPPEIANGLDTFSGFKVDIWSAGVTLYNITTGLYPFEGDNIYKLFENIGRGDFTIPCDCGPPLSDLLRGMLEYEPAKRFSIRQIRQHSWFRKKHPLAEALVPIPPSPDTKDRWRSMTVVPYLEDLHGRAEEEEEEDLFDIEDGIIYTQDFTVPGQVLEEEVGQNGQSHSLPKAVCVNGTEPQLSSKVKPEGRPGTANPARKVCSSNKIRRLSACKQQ
Nature of the assay: Activation of LKB1-mediated ACC in mouse 3T3L1 cells assessed as increase in phophorylated ACC level at 3 uM by western blot analysis. The following applies: 3T3-L1, TDE = time-dependent effect. Format: cell-based. A digest of the protocol: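 3T3-L1 preadipocytes held in adipogenic cocktail with or without compound at 3 µM, time course (10 min, 2 h, 24 h) during differentiation. Lysis in RIPA with protease/phosphatase inhibitors, SDS-PAGE, PVDF, BSA block, primary antibody 16 h at 4 °C, HRP secondary. Bands normalized to GAPDH, with the 10 min DMSO group set as 100%; n = 3.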

Assay [20] in a line: Decrease in triglyceride accumulation in mouse 3T3L1 cells at 1 uM for 3 days oil red O staining based microscopic analysis. The following applies: 3T3-L1. The format is functional, cell-based. An outline of the steps:
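3T3-L1 cells differentiated from 2 days post-confluence with IBMX/dexamethasone/insulin cocktail for 3 days, then insulin medium to Day 6. Compounds at 1 and 10 µM added Day 0 for 3 days. Triglyceride read on Day 6 with Oil Red O (formaldehyde fixation, 30 min stain, isopropanol extraction, OD 510 nm); n = 3.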

For the compound `O=Cc1c(-c2nc(NCCN3CCCC3)c3ccccc3n2)[nH]c2ccccc12`, the inhibition result in assay [1], in assay [3], in assay [14], in assay [15] and in [18] was “Active” in each case. Besides, the inhibition result in assay [2] (3T3-L1) is “Dose-dependent effect”; in [16] it was “Dose-dependent effect”; in assay [20], 87.6%. Besides, the response in [2] (3t3-l1) was half-maximal at 17 nM (EC50). Moreover, the Activity came to 6.4% in assay [4]; 5.2% in assay [5]; 40.2% in assay [6]; 46.9% in assay [7]; 57.9% in assay [8]; 42.9% in [9]. Moreover, the figures for the Activity in assay [11] and in assay [19] were 0.39% and “tde”, respectively. In addition, in assay [10], the viability at 3 µM was 97.7%. In [12], the viability at 0.3 µM stood at 96.5%. Moreover, the viability at 1 µM in assay [13] amounted to 98%. The outcome in assay [17] was Active.
